In ChEMBL document CHEMBL1126613, “Centrally acting serotonergic agents. Synthesis and structure-activity relationships of C-1- or C-3-substituted derivatives of 8-hydroxy-2-(di-n-propylamino)tetralin” (J Med Chem, 1993):
Several values for one entry are separate records, joined by “and”; a condition that tells them apart may be missing. Identical values can stand only once.

Key:
[1] = test system: Mus musculus; test: Tested in vivo for the effective dose administered orally in mouse hypothermia assay; assay type: functional; settings: po
Summary of the method: (§1)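 Charles River CF-1 mice (18-22 g, 4 per dose), housed individually 20 min before testing. Rectal temperature taken before dosing and 20 min after (sc 0.1 mL; oral 0.2 mL by gavage needle). A drop of ≥2 °F counted as positive. Doses started at 30 mg/kg and fell by half-log until 0/4 responded.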

[2] = test system: Mus musculus; test: In vivo effective dose administered subcutaneously in mouse hypothermia assay.; assay type: functional; settings: sc; summary of the method: as §1
[3] = test system: Mus musculus; test: Behavioral time in mouse face to face assay at 0.3 umol/kg administered perorally; assay type: functional
Summary of the method: (§2)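 Male CF-1 mice (Charles River, 19-29 g), 8 pairs per dose, dosed sc, ip or orally in 0.25% methylcellulose or 0.1% citric acid; 30 min absorption housed with familiar partner. Pairs from different home cages placed in small litter-floored cage; face-to-face interaction duration scored visually for 3 min. Wilcoxon rank sum (two-tailed) vs daily control, p < 0.05.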

[4] = test system: Mus musculus; test: Behavioral time in mouse face to face assay at 0 umol/kg administered perorally; assay type: functional; summary of the method: as §2
[5] = test system: Rattus norvegicus; test: Effect on the synthesis rate of dopamine (DOPA) accumulation at the dose of 9.7 umol/kg in the rat ventral limbic brain region; assay type: functional, Limbic system
Summary of the method: (§3)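 Male Sprague-Dawley rats dosed sc with drug or vehicle at time zero. NSD 1015 (100 mg/kg ip) given 15 min later to block aromatic decarboxylase. Brain DOPA and 5-HTP measured by electrochemical detection with peak integration. Expressed as percent change from NSD 1015 plus saline controls. Control and test groups N = 6 each, compared by unpaired t test.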

[6] = test system: Rattus norvegicus; test: Effect on the synthesis rate of 5 HTP accumulation at the dose of 9.7 umol/kg in the rat ventral limbic brain region; assay type: functional, Limbic system; summary of the method: as §3
[7] = test system: Mus musculus; test: In vivo effective dose administered orally in mouse hypothermia assay (approximate ED50).; assay type: functional; settings: po; summary of the method: as §1
[8] = test system: Mus musculus; test: Tested in vivo for the maximum temperature decrease in mouse hypothermia assay.; assay type: functional
Summary of the method: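 CF-1 mice (18-22 g, 4 per dose), dosed sc or orally. Rectal temperature measured before dosing and 20 min after. The mean maximum temperature drop (°F) at 20 min after any dose is recorded as an efficacy index.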

[9] = species on record: Felis catus; test: Maximum decrease observed; assay type: functional; set-up: unit not given here
[10] = test system: Felis catus; test: Maximum decrease on arterial blood pressure at 1 mg/kg; assay type: functional
Summary of the method: (§4)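 Adult cats (2.5-4.0 kg) anesthetized with ketamine 11 mg/kg im, then chloralose 80 mg/kg iv. Femoral artery cannulated for blood pressure, femoral vein for drug. Ventilated, paralyzed with gallamine 4 mg/kg iv, rectal temperature held at 37-38 °C. Cumulative iv doses given at 20-min intervals. Maximum decrease reported following a 1 mg/kg iv dose.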

[11] = test system: Felis catus; test: (§5) Dose on arterial blood pressure (BP) in anesthetized cat; assay type: functional; summary of the method: as §4
[12] = species on record: Felis catus; test: Dose at which the SND has been reduced to 50% of the pretreatment value; assay type: functional
Summary of the method: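 Adult cats (2.5-4.0 kg), ketamine 11 mg/kg im then chloralose 80 mg/kg iv, ventilated, gallamine-paralyzed, rectal temperature 37-38 °C. Sympathetic nerve discharge quantified by cumulative integration. Cumulative iv doses were given at 20-min intervals. Value is the dose reducing discharge to 50% of pretreatment.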

[13] = test system: Mus musculus; test: Behavioral time in mouse face to face assay at 32.5 umol/kg administered perorally; assay type: functional; summary of the method: as §2
[14] = test system: Mus musculus; test: Behavioral time in mouse isolation-induced aggression assay at 9.7 umol/kg administered perorally; assay type: functional
Summary of the method: (§6)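 Male CF-1 mice. Residents were isolated singly for at least 1 month; group-housed intruders were kept 4-6/cage. Mice weighed 28-30 g at first test. Residents got drug ip or orally in 0.25% methylcellulose or 0.1% citric acid 30 min before an untreated intruder was introduced. Latency to fighting was recorded, capped at 600 s. Dosing was blind, 6/group (vehicle n = 12), Wilcoxon rank sum.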

[15] = test system: Mus musculus; test: Behavioral time in mouse face to face assay at 3.2 umol/kg administered perorally; assay type: functional; summary of the method: as §2
[16] = test system: Mus musculus; test: Behavioral time in mouse isolation-induced aggression assay at 0 umol/kg administered perorally; assay type: functional; summary of the method: as §6
[17] = test system: Mus musculus; test: Behavioral time in mouse isolation-induced aggression assay at 32.5 umol/kg administered perorally; assay type: functional; summary of the method: as §6
[18] = test system: Rattus norvegicus; test: Effect on the synthesis rate of dopamine (DOPA) accumulation at the dose of 3.2 umol/kg in the rat ventral limbic brain region; assay type: functional, Limbic system; summary of the method: as §3
[19] = test system: Rattus norvegicus; test: Effect on the synthesis rate of 5 HTP accumulation at the dose of 3.2 umol/kg in the rat ventral limbic brain region; assay type: functional, Limbic system; summary of the method: as §3
[20] = species on record: Rattus norvegicus; test: Effect on the synthesis rate of dopamine (DOPA) accumulation at the dose of […] in the rat ventral limbic brain region; assay type: functional, Limbic system
[21] = species on record: Rattus norvegicus; test: Effect on the synthesis rate of 5 HTP accumulation at the dose of […] in the rat ventral limbic brain region; assay type: functional, Limbic system
[22] = test system: Felis catus; test: Effect on arterial blood pressure (BP) in anesthetized cat; assay type: functional; summary of the method: as §4
[23] = test system: Felis catus; test: as §5; assay type: functional; remark: listed apart in the source
[24] = test system: Mus musculus; test: Behavioral time in mouse face to face assay at 30 umol/kg administered subcutaneously; assay type: functional
Summary of the method: (§7)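 Male CF-1 mice (19-29 g), 8 pairs per dose, dosed sc, ip or orally in 0.25% methylcellulose or 0.1% citric acid. Pairs from the same home cage are held together for 30 min. Pairs from different cages are then placed in a small litter-floored cage, and face-to-face interaction is timed visually for 3 min. Comparison with the daily control by two-tailed Wilcoxon rank sum, p<0.05.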

[25] = test system: Mus musculus; test: Behavioral time in mouse face to face assay at 30 umol/kg administered subcutaneously (*P<0.05); assay type: functional; summary of the method: as §7
[26] = test system: Mus musculus; test: Behavioral time in mouse face to face assay at 3.0 umol/kg administered subcutaneously; assay type: functional; summary of the method: as §7
[27] = test system: Mus musculus; test: Behavioral time in mouse isolation-induced aggression behavioral assay at 30 umol/kg administered intraperitoneally (*P<0.05); assay type: functional
Summary of the method: (§8)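 Isolated male CF-1 resident mice, housed singly ≥1 month and weighing 28-30 g at testing, were dosed ip or orally in 0.25% methylcellulose or 0.1% citric acid. Dosing was blind, 6 per group (n=12 vehicle). After 30 min an untreated group-housed intruder was introduced. Latency to fighting was recorded, capped at 600 s. Residents rested ≥3 days before reuse. Wilcoxon rank sum.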

[28] = test system: Mus musculus; test: Behavioral time in mouse isolation-induced aggression behavioral assay at 9.1 umol/kg administered intraperitoneally (*P<0.05); assay type: functional; summary of the method: as §8
[29] = test system: Mus musculus; test: Behavioral time in mouse face to face assay at dose of 0 umol/kg administered; assay type: functional; summary of the method: as §7
[30] = test system: Mus musculus; test: Behavioral time in mouse isolation-induced aggression assay 0 umol/kg administered intraperitoneally; assay type: functional; summary of the method: as §8
[31] = test system: Mus musculus; test: Behavioral time in mouse isolation-induced aggression assay 0.3 umol/kg administered intraperitoneally; assay type: functional; summary of the method: as §8
[32] = test system: Mus musculus; test: Behavioral time in mouse isolation-induced aggression assay at 0 umol/kg administered intraperitoneally; assay type: functional; summary of the method: as §8
[33] = test system: Mus musculus; test: Behavioral time in mouse isolation-induced aggression assay at 0.9 umol/kg administered intraperitoneally; assay type: functional; summary of the method: as §8
[34] = test system: Mus musculus; test: Behavioral time in mouse isolation-induced aggression assay at 3.0 umol/kg administered intraperitoneally (*P<0.05); assay type: functional; summary of the method: as §8
[35] = test system: Rattus norvegicus; test: Effect on the synthesis rate of dopamine (DOPA) accumulation at the dose of 3.0 umol/kg in the rat ventral limbic brain region; assay type: functional, Limbic system
Summary of the method: (§9)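 Male Sprague-Dawley rats were given test drug or vehicle sc at time zero, then NSD 1015 (100 mg/kg ip) 15 min later. DOPA and 5-HTP were measured electrochemically by peak integration. Results are expressed as percent change from NSD 1015 plus saline controls. Groups of 6 vs control 6, unpaired t test.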

[36] = test system: Rattus norvegicus; test: Effect on the synthesis rate of dopamine (DOPA) accumulation at the dose of 0.3 umol/kg in the rat ventral limbic brain region; assay type: functional, Limbic system; summary of the method: as §9
[37] = test system: Rattus norvegicus; test: Effect on the synthesis rate of 5 HTP accumulation at the dose 0.3 umol/kg in the rat ventral limbic brain region; assay type: functional, Limbic system; summary of the method: as §9
[38] = test system: Rattus norvegicus; test: Effect on the synthesis rate of 5 HTP accumulation at the dose of 3.0 umol/kg in the rat ventral limbic brain region (*P<0.05); assay type: functional, Limbic system; summary of the method: as §9

## CCCN[C@@H]1CCc2cccc(OC)c2[C@H]1CC1CC1
[1]
  ED50: 99 µmol/kg
[2]
  ED50: 13 µmol/kg
[3]
  Time: 1.5 s
[4]
  Time: 2 s and 5 s
[5]
  Change: 18.7%
[6]
  Change: -43.7%

## COc1cccc2c1[C@H](CC1CC1)[C@H](NCC1CC1)CC2
[7]
  ED50: > 93 µmol/kg
[2]
  ED50: 23 µmol/kg
[8]
  TMP.decrease: 6.8 degrees F

## C=CCN[C@@H]1CCc2cccc(OC)c2[C@@H]1CC1CC1
[2]
  ED50: 32 µmol/kg
[8]
  TMP.decrease: 7.1 degrees F

## C=CCN(CCC)[C@@H]1CCc2cccc(OC)c2C1=C
[9]
  Max decrease: 20
[10]
  Max decrease: 51
[11]
  BP: 59%
[12]
  ED50: 0.91 µmol/kg
[2]
  ED50: > 97 µmol/kg
[13]
  Time: 2.5 s
[3]
  Time: 1.9 s
[14]
  Time: 61 s
[15]
  Time: 1.9 s
[16]
  Time: 56 s
[17]
  Time: 416 s
[4]
  Time: 0.7 s
[8]
  TMP.decrease: 3.6 degrees F
[18]
  Change: -36%
[19]
  Change: -52%

## CCC[C@H]1c2c(cccc2OC)CC[C@H]1N(CCC)CCC
[10]
  Max decrease: 87
[11]
  Max decrease: 137
[12]
  ED50: > 2.94 µmol/kg
[2]
  ED50: 51 µmol/kg
[8]
  TMP.decrease: 2.8 degrees F
[20]
  Change: -14%
[21]
  Change: -3.9%

## C=CCN[C@@H]1CCc2cccc(OC)c2[C@H]1CC1CC1 (relative stereo)
[7]
  ED50: > 97 µmol/kg
[2]
  ED50: 24 µmol/kg
[8]
  TMP.decrease: 6.2 degrees F

## C=CCN[C@@H]1CCc2cccc(OC)c2[C@H]1CC=C (relative stereo)
[9]
  Max decrease: 10
[10]
  Max decrease: 45
[11]
  BP: 59%
[12]
  ED50: 1.19 µmol/kg
[1]
  ED50: 79 µmol/kg
[2]
  ED50: 5.9 µmol/kg
[8]
  TMP.decrease: 11.5 degrees F and 6.6 degrees F

## C=CC[C@@H]1c2c(cccc2OC)CC[C@H]1NCC1CC1 (relative stereo)
[9]
  Max decrease: 21
[10]
  Max decrease: 46
[22]
  BP: 65%
[12]
  ED50: 0.81 µmol/kg
[1]
  ED50: > 97 µmol/kg
[2]
  ED50: 10 µmol/kg
[8]
  TMP.decrease: 11.5 degrees F

## CCCN(CCC)C1CCc2cccc(O)c2C1 (configuration not stated) [8-OH-DPAT]
[9]
  Max decrease: 2
[10]
  Max decrease: 57
[23]
  BP (ED50): 66%
[12]
  ED50: 0.03 µmol/kg
[1]
  ED50: 9.7 µmol/kg
[2]
  ED50: 1 µmol/kg
[24]
  Time: 5 s
[25]
  Time: 4.4 s
[26]
  Time: 1.6 s
[27]
  Time: 351 s
[28]
  Time: 437 s
[29]
  Time: 1.1 s
[30]
  Time: 6 s
[31]
  Time: 11 s
[32]
  Time: 177 s
[33]
  Time: 20 s
[34]
  Time: 310 s
[8]
  TMP.decrease: 7.2 degrees F and 7.5 degrees F
[35]
  Change: 3.2%
[36]
  Change: 16%
[37]
  Change: -37%
[38]
  Change: -48%
